Assay results published in ChEMBL document CHEMBL5380865, “Linearization of the Brevicidine and Laterocidine Lipopeptides Yields Analogues That Retain Full Antibacterial Activity” (J Med Chem, 2023).
In brackets after ≈: the same amount, converted by molar mass. Where a SMILES comes first, the peptide text is derived from it. Bridges are numbered along the chain shown (N, C = ends). [ ]: non-standard residue; d: D form. The star is where a group is joined. ξ: configuration not given here. Octanoyl(7-Me) = CC(C)CCCCCC(=O)*; Hexanoyl(4ξ-Me) = CCC(C)CCC(=O)*; dOrn = NCCC[C@@H](N)C(=O)O; Orn = NCCC[C@H](N)C(=O)O; Dap = NC[C@H](N)C(=O)O; Alloc = C=CCOC(=O)*; OAll = C=CCO*

What was measured:
[1] = Hemolytic activity in sheep red blood cell assessed as hemolysis at 1 to 128 ug/ml incubated for 1 hrs relative to control; type: toxicity, cell-based, Ovis aries, Erythrocyte; settings: sheep red blood cells (erythrocytes), at 1 to 128 µg/mL, dose 1-128 µg/ml, read-out: Activity
How it was run: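 Defibrinated sheep erythrocytes washed five times in PBS with 0.002% Tween20 and normalized so the Triton control reads 2.5–3.0 at 415 nm. Mixed 1:1 with compound serial dilutions (128–1 μg/mL) and incubated 1 h at 37 °C, 500 rpm. Supernatant A415 is background-corrected with buffer and expressed as percent of 0.1% Triton X-100 (final). Run in triplicate.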

Escherichia coli = experiment: Antibacterial activity Escherichia coli ATCC 25922 assessed as inhibition of visible bacterial growth incubated for 18 hrs by microbroth dilution assay; type: functional
How it was run: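 CLSI broth microdilution. Strains streaked from glycerol stocks onto blood agar (16 h, 37 °C); single colonies grown in TSB at 37 °C, 220 rpm, to OD600 about 0.5. Diluted in MHB to 2 × 10^5 CFU/mL and mixed 1:1 with compounds serially diluted in MHB from DMSO stocks (colistin from water stocks), polypropylene plates. Sealed, 18 h at 37 °C, 600 rpm. MIC taken as lowest concentration preventing visible growth, three technical replicates.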

| SMILES | hemolysis at 1 h [1] [%] | MIC (Escherichia coli) [µg/mL] |
| --- | --- | --- |
| CCC(C)CCC(=O)N[C@H](CC(N)=O)C(=O)N[C@H](Cc1ccc(O)cc1)C(=O)N[C@H](Cc1c[nH]c2ccccc12)C(=O)N[C@H](CCCN)C(=O)N[C@@H](CCCN)C(=O)NCC(=O)N[C@H](CCCN)C(=O)N[C@@H](Cc1c[nH]c2ccccc12)C(N)=O (stereo not given in full) ({Hexanoyl(4ξ-Me)}-[dN][dY][dW][dOrn][Orn]G[dOrn]W-NH2) | < 0.1 |  |
| CCC(C)CCC(=O)N[C@H](CC(N)=O)C(=O)N[C@H](Cc1ccc(O)cc1)C(=O)N[C@H](Cc1c[nH]c2ccccc12)C(=O)N[C@H](CCCN)C(=O)N[C@@H](CCCN)C(=O)NCC(=O)N[C@H](CCCN)C(=O)N[C@@H](Cc1c[nH]c2ccccc12)C(=O)N[C@H](C(N)=O)[C@@H](C)O (stereo not given in full) ({Hexanoyl(4ξ-Me)}-[dN][dY][dW][dOrn][Orn]G[dOrn]WT-NH2) | < 0.1 |  |
| CCC(C)CCC(=O)N[C@H](CC(N)=O)C(=O)N[C@H](Cc1ccc(O)cc1)C(=O)N[C@H](Cc1c[nH]c2ccccc12)C(=O)N[C@H](CCCN)C(=O)N[C@@H](CCCN)C(=O)NCC(=O)N[C@H](CCCN)C(=O)N[C@@H](Cc1c[nH]c2ccccc12)C(=O)N[C@H](C(=O)N[C@H](C(N)=O)[C@@H](C)CC)[C@@H](C)O (stereo not given in full) ({Hexanoyl(4ξ-Me)}-[dN][dY][dW][dOrn][Orn]G[dOrn]WTI-NH2) | < 0.1 |  |
| CCC(C)CCC(=O)N[C@H](CC(N)=O)C(=O)N[C@H](Cc1ccc(O)cc1)C(=O)N[C@H](Cc1c[nH]c2ccccc12)C(=O)N[C@H](CCCN)C(=O)N[C@@H](CCCN)C(=O)NCC(=O)N[C@H](CCCN)C(=O)N[C@@H](Cc1c[nH]c2ccccc12)C(=O)N[C@H](C(=O)N[C@H](C(=O)NCC(=O)N[C@@H](CO)C(N)=O)[C@@H](C)CC)[C@@H](C)O (stereo not given in full) ({Hexanoyl(4ξ-Me)}-[dN][dY][dW][dOrn][Orn]G[dOrn]WTIGS-NH2) | < 0.1 |  |
| CCC(C)CCC(=O)N[C@H](CC(N)=O)C(=O)N[C@H](Cc1ccc(O)cc1)C(=O)N[C@H](Cc1c[nH]c2ccccc12)C(=O)N[C@H](CCCN)C(=O)N[C@@H](CCCN)C(=O)NCC(=O)N[C@H](CCCN)C(=O)N[C@@H](Cc1c[nH]c2ccccc12)C(=O)N[C@H](C(=O)N[C@H](C(=O)NCC(=O)N[C@@H](CO)C(=O)O)[C@@H](C)CC)[C@@H](C)O (stereo not given in full) ({Hexanoyl(4ξ-Me)}-[dN][dY][dW][dOrn][Orn]G[dOrn]WTIGS-OH) | < 0.1 |  |
| CCC(C)CCC(=O)N[C@H](CC(N)=O)C(=O)N[C@H](Cc1ccc(O)cc1)C(=O)N[C@H](Cc1c[nH]c2ccccc12)C(=O)N[C@H](CCCN)C(=O)N[C@@H](CCCN)C(=O)NCC(=O)N[C@H](CCCN)C(=O)N[C@@H](Cc1c[nH]c2ccccc12)C(=O)N[C@@H]1C(=O)N[C@@H]([C@@H](C)CC)C(=O)NCC(=O)N[C@@H](CO)C(=O)O[C@@H]1C (stereo not given in full) ({Hexanoyl(4ξ-Me)}-[dN][dY][dW][dOrn][Orn]G[dOrn]WTIGS; ester 9-C) | < 0.1 |  |
| C=CCOC(=O)NC[C@H](NC(=O)[C@H](Cc1c[nH]c2ccccc12)NC(=O)[C@@H](CCCN)NC(=O)CNC(=O)[C@H](CCCN)NC(=O)[C@@H](CCCN)NC(=O)[C@@H](Cc1c[nH]c2ccccc12)NC(=O)[C@@H](Cc1ccc(O)cc1)NC(=O)[C@@H](CC(N)=O)NC(=O)CCC(C)CC)C(=O)N[C@H](C(=O)NCC(N)=O)[C@@H](C)CC (stereo not given in full) ({Hexanoyl(4ξ-Me)}-[dN][dY][dW][dOrn][Orn]G[dOrn]W[Dap](Alloc)IG-NH2) | < 0.1 |  |
| CC[C@H](C)[C@H](NC(=O)[C@@H](NC(=O)[C@H](Cc1c[nH]c2ccccc12)NC(=O)[C@@H](CCCN)NC(=O)[C@H](C)NC(=O)[C@H](CCCN)NC(=O)[C@@H](CCCN)NC(=O)[C@@H](Cc1c[nH]c2ccccc12)NC(=O)[C@@H](Cc1ccc(O)cc1)NC(=O)[C@@H](CO)NC(=O)CCCCCC(C)C)[C@@H](C)O)C(=O)N[C@@H](CC(N)=O)C(=O)NCC(=O)NCC(N)=O ({Octanoyl(7-Me)}-[dS][dY][dW][dOrn][Orn]A[dOrn]WTINGG-NH2) |  | 4 (≈ 2.45 µM) |
| CC(C)CCCCCC(=O)N[C@H](CO)C(=O)N[C@H](Cc1ccc(O)cc1)C(=O)N[C@H](Cc1c[nH]c2ccccc12)C(=O)N[C@H](CCCN)C(=O)N[C@@H](CCCN)C(=O)NCC(=O)N[C@H](CCCN)C(=O)N[C@@H](Cc1c[nH]c2ccccc12)C(N)=O ({Octanoyl(7-Me)}-[dS][dY][dW][dOrn][Orn]G[dOrn]W-NH2) | < 0.1 |  |
| C=CCOC(=O)CC[C@H](NC(=O)[C@H](Cc1c[nH]c2ccccc12)NC(=O)[C@@H](CCCN)NC(=O)CNC(=O)[C@H](CCCN)NC(=O)[C@@H](CCCN)NC(=O)[C@@H](Cc1c[nH]c2ccccc12)NC(=O)[C@@H](Cc1ccc(O)cc1)NC(=O)[C@@H](CO)NC(=O)CCCCCC(C)C)C(=O)N[C@H](C(=O)N[C@@H](CC(N)=O)C(=O)NCC(=O)NCC(N)=O)[C@@H](C)CC ({Octanoyl(7-Me)}-[dS][dY][dW][dOrn][Orn]G[dOrn]WE(OAll)INGG-NH2) | < 0.1 |  |
| CC[C@H](C)[C@H](NC(=O)[C@H](Cc1ccccc1)NC(=O)[C@H](Cc1c[nH]c2ccccc12)NC(=O)[C@@H](CCCN)NC(=O)CNC(=O)[C@H](CCCN)NC(=O)[C@@H](CCCN)NC(=O)[C@@H](Cc1c[nH]c2ccccc12)NC(=O)[C@@H](Cc1ccc(O)cc1)NC(=O)[C@@H](CO)NC(=O)CCCCCC(C)C)C(=O)N[C@@H](CC(N)=O)C(=O)NCC(=O)NCC(N)=O ({Octanoyl(7-Me)}-[dS][dY][dW][dOrn][Orn]G[dOrn]WFINGG-NH2) | 0.6 |  |
| CC[C@H](C)[C@H](NC(=O)[C@H](CC(C)C)NC(=O)[C@H](Cc1c[nH]c2ccccc12)NC(=O)[C@@H](CCCN)NC(=O)CNC(=O)[C@H](CCCN)NC(=O)[C@@H](CCCN)NC(=O)[C@@H](Cc1c[nH]c2ccccc12)NC(=O)[C@@H](Cc1ccc(O)cc1)NC(=O)[C@@H](CO)NC(=O)CCCCCC(C)C)C(=O)N[C@@H](CC(N)=O)C(=O)NCC(=O)NCC(N)=O ({Octanoyl(7-Me)}-[dS][dY][dW][dOrn][Orn]G[dOrn]WLINGG-NH2) | < 0.1 |  |
| CC[C@H](C)[C@H](NC(=O)[C@H](CC(N)=O)NC(=O)[C@H](Cc1c[nH]c2ccccc12)NC(=O)[C@@H](CCCN)NC(=O)CNC(=O)[C@H](CCCN)NC(=O)[C@@H](CCCN)NC(=O)[C@@H](Cc1c[nH]c2ccccc12)NC(=O)[C@@H](Cc1ccc(O)cc1)NC(=O)[C@@H](CO)NC(=O)CCCCCC(C)C)C(=O)N[C@@H](CC(N)=O)C(=O)NCC(=O)NCC(N)=O ({Octanoyl(7-Me)}-[dS][dY][dW][dOrn][Orn]G[dOrn]WNINGG-NH2) | < 0.1 |  |
| CC[C@H](C)[C@H](NC(=O)[C@H](CO)NC(=O)[C@H](Cc1c[nH]c2ccccc12)NC(=O)[C@@H](CCCN)NC(=O)CNC(=O)[C@H](CCCN)NC(=O)[C@@H](CCCN)NC(=O)[C@@H](Cc1c[nH]c2ccccc12)NC(=O)[C@@H](Cc1ccc(O)cc1)NC(=O)[C@@H](CO)NC(=O)CCCCCC(C)C)C(=O)N[C@@H](CC(N)=O)C(=O)NCC(=O)NCC(N)=O ({Octanoyl(7-Me)}-[dS][dY][dW][dOrn][Orn]G[dOrn]WSINGG-NH2) | < 0.1 |  |
| CC(C)CCCCCC(=O)N[C@H](CO)C(=O)N[C@H](Cc1ccc(O)cc1)C(=O)N[C@H](Cc1c[nH]c2ccccc12)C(=O)N[C@H](CCCN)C(=O)N[C@@H](CCCN)C(=O)NCC(=O)N[C@H](CCCN)C(=O)N[C@@H](Cc1c[nH]c2ccccc12)C(=O)N[C@H](C(N)=O)[C@@H](C)O ({Octanoyl(7-Me)}-[dS][dY][dW][dOrn][Orn]G[dOrn]WT-NH2) | < 0.1 | > 32 |
| CC[C@H](C)[C@H](NC(=O)[C@@H](NC(=O)[C@H](Cc1c[nH]c2ccccc12)NC(=O)[C@@H](CCCN)NC(=O)CNC(=O)[C@H](CCCN)NC(=O)[C@@H](CCCN)NC(=O)[C@@H](Cc1c[nH]c2ccccc12)NC(=O)[C@@H](Cc1ccc(O)cc1)NC(=O)[C@@H](CO)NC(=O)CCCCCC(C)C)[C@@H](C)O)C(=O)N[C@@H](CC(N)=O)C(=O)NCC(N)=O ({Octanoyl(7-Me)}-[dS][dY][dW][dOrn][Orn]G[dOrn]WTING-NH2) | < 0.1 |  |
| CC[C@H](C)[C@H](NC(=O)[C@@H](NC(=O)[C@H](Cc1c[nH]c2ccccc12)NC(=O)[C@@H](CCCN)NC(=O)CNC(=O)[C@H](CCCN)NC(=O)[C@@H](CCCN)NC(=O)[C@@H](Cc1c[nH]c2ccccc12)NC(=O)[C@@H](Cc1ccc(O)cc1)NC(=O)[C@@H](CO)NC(=O)CCCCCC(C)C)[C@@H](C)O)C(=O)N[C@@H](CC(N)=O)C(=O)NCC(=O)NCC(N)=O ({Octanoyl(7-Me)}-[dS][dY][dW][dOrn][Orn]G[dOrn]WTINGG-NH2) | < 0.1 |  |
| CC[C@H](C)[C@H](NC(=O)[C@@H](NC(=O)[C@H](Cc1c[nH]c2ccccc12)NC(=O)[C@@H](CCCN)NC(=O)CNC(=O)[C@H](CCCN)NC(=O)[C@@H](CCCN)NC(=O)[C@@H](Cc1c[nH]c2ccccc12)NC(=O)[C@@H](Cc1ccc(O)cc1)NC(=O)[C@@H](CO)NC(=O)CCCCCC(C)C)[C@@H](C)O)C(=O)N[C@@H](CC(N)=O)C(=O)NCC(=O)NCC(=O)O ({Octanoyl(7-Me)}-[dS][dY][dW][dOrn][Orn]G[dOrn]WTINGG-OH) | < 0.1 |  |
| C=CCOC(=O)NC[C@H](NC(=O)[C@H](Cc1c[nH]c2ccccc12)NC(=O)[C@@H](CCCN)NC(=O)CNC(=O)[C@H](CCCN)NC(=O)[C@@H](CCCN)NC(=O)[C@@H](Cc1c[nH]c2ccccc12)NC(=O)[C@@H](Cc1ccc(O)cc1)NC(=O)[C@@H](CO)NC(=O)CCCCCC(C)C)C(=O)N[C@H](C(=O)N[C@@H](CC(N)=O)C(=O)NCC(=O)NCC(N)=O)[C@@H](C)CC ({Octanoyl(7-Me)}-[dS][dY][dW][dOrn][Orn]G[dOrn]W[Dap](Alloc)INGG-NH2) | < 0.1 |  |
